Screening data from PubChem BioAssay.
PHOSPHO1 block = inhibitors of human PHOSPHO1 phosphatase; Q8TCT1; recombinant PHOSPHO1, absorbance phosphatase assay; inhibition, % at 13.3 µM; 290,000 tested, 1.1% active; AID 1565; in the data active means inhibition above about 60%
RGS4 act = RGS4 potentiation or activation. HEK293 M3R/inducible RGS4, carbachol calcium flux Fluo4; active compounds read low. B-score at 10 µM. 310,000 tested, 0.92% active;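 active means B-score of the integrated calcium signal more than 4 SD below the library mean, with starting fluorescence not abnormally high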;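 further: negative B-score means reduced calcium response which marks RGS4 activation or potentiation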
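Assay system: HEK293 FlpIn-TREx cells, stable M3R, doxycycline-inducible RGS4 / Probe or stimulus: carbachol, ECmax concentration / Times: overnight RGS4 induction, 30 min dye load 37 °C, 20 min compound RT / Signal: kinetic calcium fluorescence imaging with Fluo4-AM dye, 2 µM / Measure: Agonist-evoked peak-minus-minimum fluorescence over baseline, integrated ratio, B score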
MrgX1 antag = antagonists of human MrgX1 receptor; MRGX1-HEK293 calcium flux, Fluo-4, BAM8-22 antagonism; active compounds read low; Q96LB2; B-score at 10 µM; AID 588676; 310,000 tested, 1.3% active;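 active means calcium-response B-score plate-corrected more than 3 library SD below zero, starting fluorescence within 5 deviations, no agonist response on first addition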;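 further: peak minus trough fluorescence over baseline after final BAM8-22 challenge near maximal dose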
Target sequence (Q96LB2 whole entry, looked up): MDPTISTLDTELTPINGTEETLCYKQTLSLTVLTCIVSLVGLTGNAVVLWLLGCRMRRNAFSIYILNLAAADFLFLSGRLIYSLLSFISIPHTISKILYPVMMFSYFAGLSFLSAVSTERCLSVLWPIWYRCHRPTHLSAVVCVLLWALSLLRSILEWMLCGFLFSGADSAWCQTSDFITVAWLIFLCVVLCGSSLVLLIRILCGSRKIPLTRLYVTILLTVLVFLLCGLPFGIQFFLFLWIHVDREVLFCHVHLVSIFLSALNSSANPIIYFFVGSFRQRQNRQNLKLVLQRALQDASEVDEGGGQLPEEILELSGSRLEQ
MrgX1 ag = agonists of human MrgX1 receptor; AID 588627; B-score at 10 µM; Q96LB2; MrgX1-HEK293 cells, Fluo-4 calcium fluorescence, agonist mode; active compounds read high; 310,000 tested, 0.44% active;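 active means calcium response B-score plate-corrected fluorescence ratio at least 3 library SD, with starting fluorescence B-score inside 5 SD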
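times = overnight plating, then 30 min 37 °C plus 30 min room-temperature dye loading | assay system = stable human MrgX1 HEK293 cell line | input = fifteen thousand cells per well | signal = kinetic calcium dye fluorescence, Fluo-4 NW | dosing = compound delivered in addition one of three | read-out = B-scored fluorescence response ratio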
MrgX1 PAM = human MrgX1 positive allosteric modulation, primary screen; AID 588675; MrgX1-HEK293, Fluo-4 calcium flux, FDSS; active compounds read high; B-score at 10 µM; 310,000 tested, 0.63% active; Q96LB2;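 active means plate-corrected calcium response at least 3 library SD above typical, normal starting fluorescence, not activating the receptor alone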;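 further: compound read alongside a low EC10 to EC30 dose of BAM8-22 agonist; peak minus trough fluorescence over baseline measured at the second addition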
RGS4 block = human RGS4 inhibition | AID 463165 | HEK293 M3R/RGS4 inducible, Fluo-4 calcium flux; active compounds read high; triggered by carbachol at its EC20 | P49798 | B-score at 10 µM | 310,000 tested, 0.45% active;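 active means B-score, a plate-corrected calcium signal, over three deviations above library mean, with baseline fluorescence within five deviations of library mean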;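 further: RGS4 expression induced by doxycycline in cells with stable M3 receptor; B-score is computed from the integrated fluorescence ratio over baseline after carbachol; higher B-score means a larger calcium signal and so more RGS4 inhibition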
Target sequence (P49798 whole entry, looked up): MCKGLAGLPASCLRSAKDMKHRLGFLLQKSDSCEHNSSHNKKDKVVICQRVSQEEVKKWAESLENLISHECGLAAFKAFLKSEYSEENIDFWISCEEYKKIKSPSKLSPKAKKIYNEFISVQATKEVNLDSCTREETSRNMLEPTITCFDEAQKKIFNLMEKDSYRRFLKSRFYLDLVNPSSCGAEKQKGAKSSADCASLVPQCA
MrgX1 antag conf = reconfirmed antagonist of human MrgX1 receptor signaling; shares compounds with MrgX1 antag; MrgX1-HEK293, BAM8-22 calcium flux, Fluo-4; active compounds read low; remaining BAM8-22 calcium response % of control (active compounds read low), % at 10 µM; 2,300 tested, 19% active; AID 602420;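 active means remaining agonist calcium response no higher than 100% minus 3 SD of agonist-only control wells, with starting fluorescence near control levels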;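 further: agonist BAM8-22 given at a near maximal EC90 to ECmax level; peak minus minimum fluorescence divided by baseline after agonist addition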
HEK293 Ca flux = activity in parental HEK293 cells lacking MrgX1. shares compounds with MrgX1 antag. Fluo-4 calcium fluorescence, FDSS. fluorescence ratio F(max-min)/F0 at 10 µM. 4,000 tested, 2% active. AID 624111;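 active means duplicate-averaged calcium fluorescence ratio at least three times the standard deviation of buffer wells, a nonspecific response in parental cells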
HEK293 Ca counter = counter-screen for MrgX1 allosteric activators: effect in parental HEK293 cells | shares compounds with MrgX1 antag | parental HEK293 calcium flux, Fluo-4 fluorescence ratio; active compounds read high | fluorescence ratio F(max-min)/F0 at 10 µM | 4,000 tested, 0.4% active | AID 624114;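 active means calcium fluorescence ratio, averaged over duplicates, at least 3 SD of the buffer-well ratio, meaning a nonspecific response in receptor-free cells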;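 further: untransfected parental HEK293 lacking MrgX1 used as counterscreen for MrgX1 allosteric activators; fluorescence change taken during the second addition on a kinetic imager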
HEK293 Ca cntr2 = activity in parental HEK293 cells lacking MrgX1 receptor | shares compounds with MrgX1 antag | 4,000 tested, 8.7% active | Fluo-4 calcium fluorescence (FDSS); active compounds read high | fluorescence ratio F(max-min)/F0 at 10 µM;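 active means calcium fluorescence ratio at least three times the spread of buffer wells, meaning a non-specific response in parental cells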
Numbers without * were called inactive; i = inactive; x = not tested or not shown. Hits are enriched below; roughly 4.5% of the tested compounds scored in any of these assays.

SMILES	PHOSPHO1 block	RGS4 act	MrgX1 antag	MrgX1 ag	MrgX1 PAM	RGS4 block	MrgX1 antag conf	HEK293 Ca flux	HEK293 Ca counter	HEK293 Ca cntr2
O=[N+]([O-])c1cccc(COc2ncnc3cc([N+](=O)[O-])ccc23)c1	16	i	i	i	i	i	x	x	x	x
CC(=O)c1ccccc1OC(=O)CCN1C(=O)C2C3C=CC(C4CC34)C2C1=O (stereo not drawn)	51	i	-4.5*	i	i	i	i	i	i	i
COc1ccc(Cl)cc1C(=O)NCC(c1ccco1)N1CCCC1 (stereo not drawn)	-10	i	-5.2*	i	i	i	i	i	i	i
Cc1cccc2cc(CN(CC3CCCO3)C(=O)c3ccco3)c(=O)[nH]c12 (stereo not drawn)	17	i	-8.3*	i	i	i	i	i	i	i
CSc1ncccc1C(=O)Nc1nnc(C2CC2)s1	44	i	-4.6*	i	i	i	i	i	i	i
CCOC(=O)N1CCN(C(=O)c2ccccc2N(C)S(C)(=O)=O)CC1	4	i	-7.6*	i	i	i	i	i	i	i
O=C(Nc1ccc(NC(=O)c2ccccc2)nc1)c1ccncc1	20	i	-6.8*	i	i	i	i	i	i	i
NC1=NC2CS(=O)(=O)CC2S1 (stereo not drawn)	-8	i	i	i	i	i	x	x	x	x
Cc1cc(C)cc(NC(=O)c2cc(S(=O)(=O)N3CCCC3)cn2C)c1	5	i	-6.9*	i	i	i	i	i	i	i
CCNC(=O)C(=O)c1c(-c2ccccc2)[nH]c2ccccc12	32	i	i	i	i	i	x	x	x	x
CC1=Nc2ccccc2/C1=C/c1nc(-c2ccc(C)s2)oc1O	11	i	-6.1*	i	i	i	57%*	i	i	i
Cc1ccccc1NC(=O)c1ccc2c(c1)OCCO2	10	i	i	i	i	i	x	x	x	x
CCn1nc(NS(=O)(=O)c2ccc(NC(C)=O)cc2)c2cc3cccc(C)c3nc21	49	i	i	i	i	i	x	x	x	x
CC(C)CC(O)(c1ccccc1)C(CN1CCOCC1)c1ccccc1 (stereo not drawn)	28	i	i	i	i	i	x	x	x	x
Cc1cc(=O)[nH]c(SCCOc2ccc(OC(C)C)cc2)n1	-3	i	-6.7*	i	i	i	i	i	i	i
COc1cccc(CNc2nc(SC)ncc2CO)c1	12	i	-4.8*	i	i	i	80%*	i	i	i
Cc1ccc(C2=NC(C)(C)N=C2SCC(=O)Nc2ccc(Cl)cc2)cc1	-9	i	-5.7*	i	i	i	i	i	i	i
O=C(COc1ccccc1)Nc1cccc(-c2nc3cc4ccccc4cc3[nH]2)c1	42	i	-5.1*	i	i	i	78%*	i	i	i
Cc1cccc(COc2ccccc2C(=O)NC2CCC(O)CC2)c1 (stereo not drawn)	x	i	-10*	i	i	i	i	i	i	i
COCCC(=O)N1CCC(Oc2ccc(C(=O)N3CCCC(COC)C3)cc2)CC1 (stereo not drawn)	x	i	x	x	x	i	x	x	x	x
O=S(=O)(NCCN1CCCC1)c1ccc(Cl)cc1	29	i	-4.8*	i	i	i	i	i	i	i
O=[N+]([O-])c1ccc2[nH]c(O)c(N=NC3CCS(=O)(=O)C3)c2c1 (stereo not drawn)	2	i	i	i	i	i	x	x	x	x
CC[C@@H]1[C@H]2CCCC(=O)N3CC[C@@H](C[C@H]1O)[C@@H]23	x	i	i	i	i	i	x	x	x	x
NS(=O)(=O)c1ccc(CNC(=O)c2sccc2-c2ccccc2)cc1	29	i	i	i	i	i	x	x	x	x
Cc1[nH]n(-c2ccccc2)c(=O)c1Sc1ccc(Cl)cc1	26	i	i	i	i	i	x	x	x	x
SMILES	PHOSPHO1 block	RGS4 act	MrgX1 antag	MrgX1 ag	MrgX1 PAM	RGS4 block	MrgX1 antag conf	HEK293 Ca flux	HEK293 Ca counter	HEK293 Ca cntr2
COc1ccc(C(CNC(=O)c2cccc(S(=O)(=O)Nc3cccc(C)c3)c2)N2CCOCC2)cc1 (stereo not drawn)	x	i	i	i	i	i	x	x	x	x
CCOC(=O)c1cc(-c2ccccc2)n(Cc2cc(CC)no2)n1	x	i	-5.5*	i	i	i	i	i	i	i
COc1cc(/C=N/NC(=O)c2ccoc2C)ccc1O	2	i	i	i	i	i	x	x	x	x
Cc1ccc(-n2c(SCC(N)=O)nnc2-c2cccnc2)c(C)c1	5	i	i	i	i	i	x	x	x	x
O=[N+]([O-])/C(=C\Nc1ccccc1)S(=O)(=O)c1ccccc1	20	i	i	i	i	i	x	x	x	x
Nc1nnnn1/N=C/c1ccccc1OCc1ccc(Cl)cc1Cl	14	i	-4.8*	i	i	i	i	i	i	i
CCC(C(=O)NCCCN1CC(C)CC(C)C1)n1nc(C)c2sc3ccccc3c2c1=O (stereo not drawn)	28	i	i	i	i	i	x	x	x	x
O=C(Cn1cnc2ccccc2c1=O)c1ccc(OC(F)F)cc1	14	i	i	i	i	i	x	x	x	x
COc1cc(CN2CCc3ccc(NC(=O)CCc4ccccc4OC)cc3C2)ccc1O	5	i	i	i	i	i	x	x	x	x
CC(C)(C)NS(=O)(=O)c1ccc(CCC(=O)Nc2ccc3c(c2)OCCO3)cc1	-27	i	-4.7*	i	i	i	i	i	i	i
COc1ccc(CN2CCC(N3CC(C)OC(C)C3)CC2)c(OC)c1 (stereo not drawn)	22	i	-4.8*	i	i	i	i	i	i	i
O=C(CNC(=O)c1ccccc1)NCC(=O)OCC(=O)c1ccc(F)cc1	4	i	-4.8*	i	i	i	i	i	i	i
